≈ marks a conversion by molar mass, not a printed value.
Columns and labels:
Type in all cases: functional
[1] = system: Streptococcus pneumoniae; test: Antimicrobial activity against Streptococcus pneumoniae 10 expressing mefA after 20 hrs by agar dilution method; details: Streptococcus pneumoniae, 20 h; read-out: MIC
Summary of the method: (§1)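 Streptococci, H. influenzae and M. catarrhalis were precultured on blood agar plates. Suspensions of about 10⁶ CFU/ml were inoculated onto sensitivity disk agar supplemented with 5% horse blood and incubated at 37 °C for 20 h. MIC was read as the lowest drug concentration with no visible growth.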

[2] = system: Streptococcus pneumoniae; test: Antimicrobial activity against Streptococcus pneumoniae 8 expressing inducible ermB after 20 hrs by agar dilution method; details: Streptococcus pneumoniae, 20 h; read-out: MIC; summary of the method: as §1
[3] = system: Haemophilus influenzae; test: Antimicrobial activity against drug-susceptible Haemophilus influenzae 3 after 20 hrs by agar dilution method; details: Haemophilus influenzae, 20 h; read-out: MIC; summary of the method: as §1
[4] = system: Streptococcus pneumoniae; test: Antimicrobial activity against Streptococcus pneumoniae 5 constitutively expressing ermB/mefA after 20 hrs by agar dilution method; details: Streptococcus pneumoniae, 20 h; read-out: MIC; summary of the method: as §1
[5] = system: Streptococcus pyogenes; test: Antimicrobial activity against Streptococcus pyogenes 3 expressing mefA after 20 hrs by agar dilution method; details: Streptococcus pyogenes, 20 h; read-out: MIC; summary of the method: as §1
[6] = system: Streptococcus pneumoniae; test: Antimicrobial activity against Streptococcus pneumoniae 6 constitutively expressing ermB after 20 hrs by agar dilution method; details: Streptococcus pneumoniae, 20 h; read-out: MIC; summary of the method: as §1
[7] = system: Staphylococcus aureus; test: Antimicrobial activity against Staphylococcus aureus 4 constitutively expressing ermA after 20 hrs by agar dilution method
Summary of the method: (§2)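 Agar dilution MIC. S. aureus seed culture was grown in sensitivity test broth. Cell suspension (about 10⁶ CFU/ml) was inoculated onto sensitivity disk agar with 5% horse blood and incubated at 37 °C for 20 h. MIC was the lowest drug concentration that prevented visible growth.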

[8] = system: Staphylococcus aureus; test: Antimicrobial activity against Staphylococcus aureus 5 expressing inducible ermB after 20 hrs by agar dilution method; details: Staphylococcus aureus, 20 h; read-out: MIC; summary of the method: as §2
[9] = system: Moraxella catarrhalis; test: Antimicrobial activity against drug-susceptible Moraxella catarrhalis 1 after 20 hrs by agar dilution method; details: Moraxella catarrhalis, 20 h; read-out: MIC; summary of the method: as §1
[10] = system: Streptococcus pneumoniae; test: Antimicrobial activity against Streptococcus pneumoniae 7 expressing inducible ermB after 20 hrs by agar dilution method; details: Streptococcus pneumoniae, 20 h; read-out: MIC; summary of the method: as §1
[11] = system: Staphylococcus aureus; test: Antimicrobial activity against drug-susceptible Staphylococcus aureus 209P JC-1 after 20 hrs by agar dilution method; details: Staphylococcus aureus, 209P, 20 h; read-out: MIC; summary of the method: as §2
[12] = system: Staphylococcus aureus; test: Antimicrobial activity against drug-susceptible Staphylococcus aureus 3 after 20 hrs by agar dilution method; details: Staphylococcus aureus, 20 h; read-out: MIC; summary of the method: as §2
[13] = system: Streptococcus pneumoniae; test: Antimicrobial activity against drug-susceptible Streptococcus pneumoniae 2 after 20 hrs by agar dilution method; details: Streptococcus pneumoniae, 20 h; read-out: MIC; summary of the method: as §1
[14] = system: Streptococcus pneumoniae; test: Antimicrobial activity against Streptococcus pneumoniae 9 expressing mefA after 20 hrs by agar dilution method; details: Streptococcus pneumoniae, 20 h; read-out: MIC; summary of the method: as §1
[15] = system: Streptococcus pyogenes; test: Antimicrobial activity against Streptococcus pyogenes 2 constitutively expressing ermB after 20 hrs by agar dilution method; summary of the method: as §1
[16] = system: Haemophilus influenzae; test: Antimicrobial activity against drug-susceptible Haemophilus influenzae 1 after 20 hrs by agar dilution method; details: Haemophilus influenzae, 20 h; read-out: MIC; summary of the method: as §1
[17] = system: Streptococcus pyogenes; test: Antimicrobial activity against drug-susceptible Streptococcus pyogenes 1 after 20 hrs by agar dilution method; details: Streptococcus pyogenes, 20 h; read-out: MIC; summary of the method: as §1
[18] = system: Haemophilus influenzae; test: Antimicrobial activity against drug-susceptible Haemophilus influenzae 2 after 20 hrs by agar dilution method; details: Haemophilus influenzae, 20 h; read-out: MIC; summary of the method: as §1
[19] = system: Streptococcus pneumoniae; test: Antimicrobial activity against drug-susceptible Streptococcus pneumoniae DP1 Type1 after 20 hrs by agar dilution method; details: Streptococcus pneumoniae, 20 h; read-out: MIC; summary of the method: as §1
[20] = system: Haemophilus influenzae; test: Antimicrobial activity against drug-susceptible Haemophilus influenzae 4 after 20 hrs by agar dilution method; details: Haemophilus influenzae, 20 h; read-out: MIC; summary of the method: as §1
[21] = system: Streptococcus pneumoniae; test: Antimicrobial activity against Streptococcus pneumoniae 4 constitutively expressing ermB after 20 hrs by agar dilution method; details: Streptococcus pneumoniae, 20 h; read-out: MIC; summary of the method: as §1
[22] = system: Staphylococcus aureus; test: Antimicrobial activity against drug-susceptible Staphylococcus aureus 2 after 20 hrs by agar dilution method; details: Staphylococcus aureus, 20 h; read-out: MIC; summary of the method: as §2
[23] = system: Staphylococcus aureus; test: Antimicrobial activity against Staphylococcus aureus 6 expressing inducible ermB after 20 hrs by agar dilution method; summary of the method: as §2
[24] = system: Streptococcus pneumoniae; test: Antimicrobial activity against drug-susceptible Streptococcus pneumoniae 3 after 20 hrs by agar dilution method; details: Streptococcus pneumoniae, 20 h; read-out: MIC; summary of the method: as §1
[25] = system: Moraxella catarrhalis; test: Antimicrobial activity against drug-susceptible Moraxella catarrhalis 2 after 20 hrs by agar dilution method; details: Moraxella catarrhalis, 20 h; read-out: MIC; summary of the method: as §1

| SMILES | MIC [1] [µg/mL] | MIC [2] [µg/mL] | MIC [3] [µg/mL] | MIC [4] [µg/mL] | MIC [5] [µg/mL] | MIC [6] [µg/mL] | MIC [7] [µg/mL] | MIC [8] [µg/mL] | MIC [9] [µg/mL] | MIC [10] [µg/mL] | MIC [11] [µg/mL] | MIC [12] [µg/mL] | MIC [13] [µg/mL] | MIC [14] [µg/mL] | MIC [15] [µg/mL] | MIC [16] [µg/mL] | MIC [17] [µg/mL] | MIC [18] [µg/mL] | MIC [19] [µg/mL] | MIC [20] [µg/mL] | other results |
| --- | --- | --- | --- | --- | --- | --- | --- | --- | --- | --- | --- | --- | --- | --- | --- | --- | --- | --- | --- | --- | --- |
| CCOC(=O)[C@H]1[C@H](C)O[C@@H](O[C@H]2[C@H](N(C)C)[C@@H](O)[C@H](O[C@H]3[C@@H](CC=O)C[C@@H](C)[C@@H](O)CN(C)CCC[C@H](C/C=C/c4ccccc4)OC(=O)C[C@@H](OC(=O)CC)[C@@H]3OC)O[C@@H]2C)C[C@@]1(C)O | 0.06 (≈ 0.0642 µM) | 4 (≈ 4.28 µM) | 16 (≈ 17.1 µM) | > 128 | 0.5 (≈ 0.535 µM) | > 128 | > 128 | 0.25 (≈ 0.267 µM) | 1 (≈ 1.07 µM) | 2 (≈ 2.14 µM) | 0.5 (≈ 0.535 µM) | 0.25 (≈ 0.267 µM) | 0.06 (≈ 0.0642 µM) | 0.06 (≈ 0.0642 µM) | > 128 | 64 (≈ 68.4 µM) | 0.13 (≈ 0.139 µM) | 8 (≈ 8.55 µM) | 0.03 (≈ 0.0321 µM) | 8 (≈ 8.55 µM) | MIC [21]: 128 µg/mL (≈ 137 µM); MIC [22]: 1 µg/mL (≈ 1.07 µM); MIC [23]: 0.5 µg/mL (≈ 0.535 µM); MIC [24]: 0.06 µg/mL (≈ 0.0642 µM); MIC [25]: 1 µg/mL (≈ 1.07 µM) |
| CCOC(=O)[C@H]1[C@H](C)O[C@@H](O[C@H]2[C@H](N(C)C)[C@@H](O)[C@H](O[C@H]3[C@@H](CC=O)C[C@@H](C)[C@@H](O)CN(C)CC(/C=C/Cc4cncc5ccccc45)CCOC(=O)C[C@@H](OC(=O)CC)[C@@H]3OC)O[C@@H]2C)C[C@@]1(C)O (stereo not given in full) | 0.03 (≈ 0.0304 µM) | 8 (≈ 8.11 µM) | 8 (≈ 8.11 µM) | 128 (≈ 130 µM) | 0.25 (≈ 0.253 µM) | 128 (≈ 130 µM) | > 128 | 0.13 (≈ 0.132 µM) | 1 (≈ 1.01 µM) | 8 (≈ 8.11 µM) | 0.25 (≈ 0.253 µM) | 0.13 (≈ 0.132 µM) | 0.03 (≈ 0.0304 µM) | 0.015 (≈ 0.0152 µM) | > 128 | 32 (≈ 32.4 µM) | 0.03 (≈ 0.0304 µM) | 2 (≈ 2.03 µM) | 0.015 (≈ 0.0152 µM) | 8 (≈ 8.11 µM) | MIC [21]: 128 µg/mL (≈ 130 µM); MIC [22]: 0.5 µg/mL (≈ 0.507 µM); MIC [23]: 0.25 µg/mL (≈ 0.253 µM); MIC [24]: 0.015 µg/mL (≈ 0.0152 µM); MIC [25]: 1 µg/mL (≈ 1.01 µM) |
| CCOC(=O)[C@H]1[C@H](C)O[C@@H](O[C@H]2[C@H](N(C)C)[C@@H](O)[C@H](O[C@H]3[C@@H](CC=O)C[C@@H](C)[C@@H](O)CN(C)CCC[C@@H](C/C=C/c4ccnc5ccccc45)OC(=O)C[C@@H](OC(=O)CC)[C@@H]3OC)O[C@@H]2C)C[C@@]1(C)O | 0.13 (≈ 0.132 µM) | 32 (≈ 32.4 µM) | 16 (≈ 16.2 µM) | > 128 | 0.5 (≈ 0.507 µM) | > 128 | > 128 | 0.25 (≈ 0.253 µM) | 2 (≈ 2.03 µM) | 32 (≈ 32.4 µM) | 0.5 (≈ 0.507 µM) | 0.25 (≈ 0.253 µM) | 0.13 (≈ 0.132 µM) | 0.13 (≈ 0.132 µM) | > 128 | 64 (≈ 64.9 µM) | 0.25 (≈ 0.253 µM) | 8 (≈ 8.11 µM) | 0.13 (≈ 0.132 µM) | 16 (≈ 16.2 µM) | MIC [21]: > 128 µg/mL; MIC [22]: 1 µg/mL (≈ 1.01 µM); MIC [23]: 0.5 µg/mL (≈ 0.507 µM); MIC [24]: 0.06 µg/mL (≈ 0.0608 µM); MIC [25]: 4 µg/mL (≈ 4.06 µM) |

Source: ChEMBL document CHEMBL1151705, “Novel azalides derived from 16-membered macrolides. Part II: Isolation of the linear 9-formylcarboxylic acid and its sequential macrocyclization with an amino alcohol or an azidoamine” (2008)
